Data taken from ChEMBL document CHEMBL4665633, “Cereblon versus VHL: Hijacking E3 ligases against each other using PROTACs” (Bioorg Med Chem, 2019).
Calls of active or inactive are those of the source. No cut-off for these calls is given here.

Experiments:
Format in all cases: cell-based
[1] = target: T1, Protein cereblon/von Hippel-Lindau disease tumor suppressor (Homo sapiens, UniProt P40337+Q96SW2); test: Protac activity at VHL/CRBN in HEK293 cells assessed as pVHL19 protein abundance at 1 uM after 8 hrs by Western blot analysis relative to DMSO
In short: (§1)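 HEK293 cells (DMEM, 10% FBS, penicillin/streptomycin, L-glutamine; 37 °C, 5% CO2; ≤30 passages) seeded at 1 × 10⁶ per well overnight, then treated with compound at 0.1% v/v final DMSO. Cells were lysed in RIPA with protease inhibitors and benzonase, then clarified. Equal Bradford-quantified protein was immunoblotted for CRBN/VHL. Bands were normalised to β-tubulin and expressed as % of mean 0.1% DMSO vehicle.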
Target sequence in this assay (P40337 whole entry, looked up): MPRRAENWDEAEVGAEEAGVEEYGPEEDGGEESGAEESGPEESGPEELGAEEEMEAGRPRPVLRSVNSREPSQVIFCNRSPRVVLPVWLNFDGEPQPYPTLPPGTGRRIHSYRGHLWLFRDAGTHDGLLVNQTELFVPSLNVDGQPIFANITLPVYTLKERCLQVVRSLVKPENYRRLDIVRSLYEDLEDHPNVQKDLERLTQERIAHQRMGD
Target sequence in this assay (Q96SW2 whole entry, looked up): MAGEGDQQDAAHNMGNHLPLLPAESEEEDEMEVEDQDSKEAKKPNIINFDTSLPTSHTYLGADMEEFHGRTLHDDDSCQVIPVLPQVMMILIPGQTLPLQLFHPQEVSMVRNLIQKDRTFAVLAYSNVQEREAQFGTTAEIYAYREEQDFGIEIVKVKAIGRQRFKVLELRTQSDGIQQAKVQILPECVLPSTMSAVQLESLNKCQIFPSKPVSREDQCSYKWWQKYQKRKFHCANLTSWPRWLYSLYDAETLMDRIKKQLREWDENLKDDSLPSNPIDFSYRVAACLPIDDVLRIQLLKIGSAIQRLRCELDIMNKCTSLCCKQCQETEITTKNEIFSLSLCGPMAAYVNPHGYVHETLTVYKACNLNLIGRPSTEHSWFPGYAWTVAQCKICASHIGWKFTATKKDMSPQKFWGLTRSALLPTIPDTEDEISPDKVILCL

[2] = target: T1, Protein cereblon/von Hippel-Lindau disease tumor suppressor; test: Protac activity at VHL/CRBN in HEK293 cells assessed as pVHL19 protein abundance at 1 uM after 12 hrs by Western blot analysis relative to DMSO; in short: as §1
Target sequence in this assay (P40337 whole entry, looked up): as the sequence (P40337 whole entry, looked up) above
Target sequence in this assay (Q96SW2 whole entry, looked up): as the sequence (Q96SW2 whole entry, looked up) above

[3] = target: T1, Protein cereblon/von Hippel-Lindau disease tumor suppressor; test: Protac activity at VHL/CRBN in HEK293 cells assessed as pVHL19 protein abundance at 1 uM after 24 hrs by Western blot analysis relative to DMSO; in short: as §1
Target sequence in this assay (P40337 whole entry, looked up): as the sequence (P40337 whole entry, looked up) above
Target sequence in this assay (Q96SW2 whole entry, looked up): as the sequence (Q96SW2 whole entry, looked up) above

[4] = target: T1, Protein cereblon/von Hippel-Lindau disease tumor suppressor; test: Protac activity at VHL/CRBN in HEK293 cells assessed as pVHL30 protein abundance at 1 uM after 1 hr by Western blot analysis relative to DMSO; in short: as §1
Target sequence in this assay (P40337 whole entry, looked up): as the sequence (P40337 whole entry, looked up) above
Target sequence in this assay (Q96SW2 whole entry, looked up): as the sequence (Q96SW2 whole entry, looked up) above

[5] = target: T1, Protein cereblon/von Hippel-Lindau disease tumor suppressor; test: Protac activity at VHL/CRBN in HEK293 cells assessed as CRBN protein abundance at 1 uM after 4 hrs by Western blot analysis relative to DMSO; in short: as §1
Target sequence in this assay (P40337 whole entry, looked up): as the sequence (P40337 whole entry, looked up) above
Target sequence in this assay (Q96SW2 whole entry, looked up): as the sequence (Q96SW2 whole entry, looked up) above

[6] = target: T1, Protein cereblon/von Hippel-Lindau disease tumor suppressor; test: Protac activity at VHL/CRBN in HEK293 cells assessed as CRBN protein abundance at 1 uM after 24 hrs by Western blot analysis relative to DMSO; in short: as §1
Target sequence in this assay (P40337 whole entry, looked up): as the sequence (P40337 whole entry, looked up) above
Target sequence in this assay (Q96SW2 whole entry, looked up): as the sequence (Q96SW2 whole entry, looked up) above

[7] = target: T1, Protein cereblon/von Hippel-Lindau disease tumor suppressor; test: Protac activity at VHL/CRBN in HEK293 cells assessed as pVHL19 protein abundance at 10 nM after 4 hrs by Western blot analysis relative to DMSO; in short: as §1
[8] = target: T1, Protein cereblon/von Hippel-Lindau disease tumor suppressor; test: Protac activity at VHL/CRBN in HEK293 cells assessed as pVHL19 protein abundance at 50 nM after 4 hrs by Western blot analysis relative to DMSO; in short: as §1
[9] = target: T1, Protein cereblon/von Hippel-Lindau disease tumor suppressor; test: Protac activity at VHL/CRBN in HEK293 cells assessed as pVHL19 protein abundance at 100 nM after 4 hrs by Western blot analysis relative to DMSO; in short: as §1
[10] = target: T1, Protein cereblon/von Hippel-Lindau disease tumor suppressor; test: Protac activity at VHL/CRBN in HEK293 cells assessed as pVHL30 protein abundance at 10 nM after 4 hrs by Western blot analysis relative to DMSO; in short: as §1
[11] = target: T1, Protein cereblon/von Hippel-Lindau disease tumor suppressor; test: Protac activity at VHL/CRBN in HEK293 cells assessed as pVHL30 protein abundance at 500 nM after 4 hrs by Western blot analysis relative to DMSO; in short: as §1
[12] = target: T1, Protein cereblon/von Hippel-Lindau disease tumor suppressor; test: Protac activity at VHL/CRBN in HEK293 cells assessed as pVHL30 protein abundance at 5000 nM after 4 hrs by Western blot analysis relative to DMSO; in short: as §1
[13] = target: T1, Protein cereblon/von Hippel-Lindau disease tumor suppressor; test: Protac activity at VHL/CRBN in HEK293 cells assessed as CRBN protein abundance at 10 nM after 4 hrs by Western blot analysis relative to DMSO; in short: as §1
[14] = target: T1, Protein cereblon/von Hippel-Lindau disease tumor suppressor; test: Protac activity at VHL/CRBN in HEK293 cells assessed as CRBN protein abundance at 50 nM after 4 hrs by Western blot analysis relative to DMSO; in short: as §1
[15] = target: T1, Protein cereblon/von Hippel-Lindau disease tumor suppressor; test: Protac activity at VHL/CRBN in HEK293 cells assessed as CRBN protein abundance at 1000 nM after 4 hrs by Western blot analysis relative to DMSO; in short: as §1
[16] = target: T1, Protein cereblon/von Hippel-Lindau disease tumor suppressor; test: Protac activity at VHL/CRBN in HEK293 cells assessed as CRBN protein abundance at 10000 nM after 4 hrs by Western blot analysis relative to DMSO; in short: as §1
[17] = target: T1, Protein cereblon/von Hippel-Lindau disease tumor suppressor; test: Protac activity at VHL/CRBN in human HeLa cells assessed as pVHL19 protein abundance at 1 uM after 8 hrs by Western blot analysis relative to DMSO
In short: (§2)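 HeLa cells seeded overnight, then exposed to 1 µM compound (0.1% v/v DMSO final) over a time course. Cells were DPBS-washed and RIPA-lysed with protease inhibitors and benzonase; equal protein was loaded. Immunoblots for CRBN and VHL isoforms were quantified against β-tubulin and reported relative to the averaged 0.1% DMSO vehicle.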

[18] = target: T1, Protein cereblon/von Hippel-Lindau disease tumor suppressor; test: Protac activity at VHL/CRBN in human HeLa cells assessed as pVHL30 protein abundance at 1 uM after 24 hrs by Western blot analysis relative to DMSO; in short: as §2
[19] = target: T1, Protein cereblon/von Hippel-Lindau disease tumor suppressor; test: Protac activity at VHL/CRBN in human HeLa cells assessed as pVHL30 protein abundance at 50 nM after 4 hrs by Western blot analysis relative to DMSO
In short: (§3)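 HeLa cells (5 × 10⁵, DMEM + 10% FBS, 37 °C, 5% CO₂, ≤30 passages) seeded overnight, then treated 4 h with compound at single or graded concentrations (0.1% v/v DMSO final). RIPA lysates equalised by Bradford; SDS-PAGE and anti-CRBN/anti-VHL immunoblots; bands normalised to β-tubulin and expressed as % of mean DMSO vehicle. DC₅₀ from fit of band intensity versus log[concentration].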

[20] = target: T1, Protein cereblon/von Hippel-Lindau disease tumor suppressor; test: Protac activity at VHL/CRBN in human HeLa cells assessed as pVHL30 protein abundance at 500 nM after 4 hrs by Western blot analysis relative to DMSO; in short: as §3
[21] = target: T1, Protein cereblon/von Hippel-Lindau disease tumor suppressor; test: Protac activity at VHL/CRBN in human HeLa cells assessed as pVHL30 protein abundance at 1000 nM after 4 hrs by Western blot analysis relative to DMSO; in short: as §3
[22] = target: T1, Protein cereblon/von Hippel-Lindau disease tumor suppressor; test: Protac activity at VHL/CRBN in human HeLa cells assessed as CRBN protein abundance at 100 nM after 4 hrs by Western blot analysis relative to DMSO; in short: as §3
[23] = target: T1, Protein cereblon/von Hippel-Lindau disease tumor suppressor; test: Protac activity at VHL/CRBN in human HeLa cells assessed as CRBN protein abundance at 1000 nM after 4 hrs by Western blot analysis relative to DMSO; in short: as §3
[24] = target: T1, Protein cereblon/von Hippel-Lindau disease tumor suppressor; test: Protac activity at VHL/CRBN in human HeLa cells assessed as induction of CRBN degradation after 4 hrs by Western blot analysis; in short: as §3
Target sequence in this assay (P40337 whole entry): as the sequence (P40337 whole entry, looked up) above
Target sequence in this assay (Q96SW2 whole entry): as the sequence (Q96SW2 whole entry, looked up) above

[25] = target: T1, Protein cereblon/von Hippel-Lindau disease tumor suppressor; test: Protac activity at VHL/CRBN in human HeLa cells assessed as pVHL30 protein abundance at 10 nM after 4 hrs by Western blot analysis relative to DMSO; in short: as §3
[26] = target: T1, Protein cereblon/von Hippel-Lindau disease tumor suppressor; test: Protac activity at VHL/CRBN in human HeLa cells assessed as pVHL30 protein abundance at 1 uM after 4 hrs by Western blot analysis relative to DMSO; in short: as §2
[27] = target: T1, Protein cereblon/von Hippel-Lindau disease tumor suppressor; test: Protac activity at VHL/CRBN in HEK293 cells assessed as induction of CRBN degradation
[28] = target: T1, Protein cereblon/von Hippel-Lindau disease tumor suppressor; test: Protac activity at VHL/CRBN in human HeLa cells assessed as induction of CRBN degradation at 10 nM after 4 hrs by Western blot analysis relative to control; in short: as §3
[29] = target: T1, Protein cereblon/von Hippel-Lindau disease tumor suppressor; test: Protac activity at VHL/CRBN in human HeLa cells assessed as induction of VHL degradation at 1 uM after 1 to 24 hrs by Western blot analysis; conditions: time hrs 1-24; in short: as §2
[30] = target: T1, Protein cereblon/von Hippel-Lindau disease tumor suppressor; test: Protac activity at VHL/CRBN in HEK293 cells assessed as induction of VHL degradation at 1 uM after 1 to 24 hrs by Western blot analysis; conditions: time hrs 1-24

Cc1ncsc1-c1ccc(CNC(=O)[C@@H]2C[C@@H](O)CN2C(=O)[C@@H](NC(=O)COCCCCCOCCOCCCCCOCC(=O)NCCNc2cccc3c2C(=O)N(C2CCC(=O)NC2=O)C3=O)C(C)(C)C)cc1 (stereo not given in full)
Activity [1]: 105%
Activity [2]: 102%
Activity [3]: 101%
Activity [4]: 88%
Activity [5]: 6%
Activity [6]: 6%
Activity [7]: 110%
Activity [8]: 111%
Activity [9]: 111%
Activity [10]: 135%
Activity [11]: 130%
Activity [12]: 124%
Activity [13]: 113%
Activity [14]: 91%
Activity [15]: 23%
Activity [16]: 66%
Activity [17]: 100%
Activity [18]: 97%
Activity [19]: 79%
Activity [20]: 83%
Activity [21]: 125%
Activity [22]: 70%
Activity [23]: 25%
DC50 [24]: 200 nM
Activity [25]: 64%
Activity [26]: 103%
Activity [27]: Active
Activity [28]: 19%
Activity [29]: inactive
Activity [30]: inactive
